Source: PubChem BioAssay (several laboratories)
The list is not random: actives were taken first. Their share in the collection is about 9.6%.
TNAP inh hi DEA – inhibitors of human TNAP at high phosphate acceptor concentration. P05186. inhibition, % at 20 µM. purified TNAP, CDP-star luminescence, 1 M DEA. 0.03% of 200,000 active. AID 1135;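 active = over 50% inhibition of tissue-nonspecific alkaline phosphatase at 20 µM in the single-dose screen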
Target sequence (P05186 whole entry, looked up): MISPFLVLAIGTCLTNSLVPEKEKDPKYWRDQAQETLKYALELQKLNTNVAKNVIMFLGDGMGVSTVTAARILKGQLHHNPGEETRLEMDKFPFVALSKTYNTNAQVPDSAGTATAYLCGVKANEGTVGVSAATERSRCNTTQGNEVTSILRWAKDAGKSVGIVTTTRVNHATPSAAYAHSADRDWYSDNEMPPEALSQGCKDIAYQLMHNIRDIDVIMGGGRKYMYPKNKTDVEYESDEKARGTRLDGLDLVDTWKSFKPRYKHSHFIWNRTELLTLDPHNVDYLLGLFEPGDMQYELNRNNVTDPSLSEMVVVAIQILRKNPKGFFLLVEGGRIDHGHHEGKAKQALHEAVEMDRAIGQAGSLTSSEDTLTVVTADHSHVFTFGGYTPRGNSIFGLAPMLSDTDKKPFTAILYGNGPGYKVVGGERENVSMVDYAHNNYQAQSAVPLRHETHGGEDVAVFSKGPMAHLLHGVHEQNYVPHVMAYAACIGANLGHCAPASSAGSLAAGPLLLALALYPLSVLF
HCT116 PTEN-null – suppresses growth of cells with PTEN deletion | HCT116 PTEN-null viability, CellTiter-Glo, 60 h; hits give low values | viability, % at 10 µM | 1.2% of 140,000 active | AID 827;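 active = viability at or below a set limit, 4 SD under the median of all tested compounds, cut at about 3.7% in these data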;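 note: PTEN knockout HCT116 line with beta catenin targeted HCT116 as companion control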
TNAP inh no acc – inhibitors of human TNAP without phosphate acceptor; P05186; purified TNAP, CDP-star luminescence, 30 min; inhibition, % at 20 µM; 0.26% of 200,000 active; AID 1012;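 active = tissue-nonspecific alkaline phosphatase inhibition above about 50% at 20 µM in the single-dose screen, limit read from the data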
bCat KO growth – beta-catenin-lacking colon tumor cell growth suppression; HCT116 beta-catenin knockout viability, CellTiter-Glo, 60 h; hits give low values; 1.5% of 140,000 active; AID 818; viability, % at 10 µM;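 active = viability at or under a set limit, the compound median less 4 SD, cut at about 6% in these data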
L major viab – inhibitors of Leishmania major promastigote growth; Leishmania major promastigotes, resazurin fluorescence viability; inhibition, % at 10 µM; AID 1063; 9% of 200,000 active; in the data active = inhibition above about 50%;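 note: promastigotes grown with compound for 44 hours at 28 °C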
TNAP act hiacc – increases human TNAP activity under high phosphate acceptor concentration | purified TNAP, CDP-star luminescence, 1 M DEA, 30 min; hits give high values; 0 = EDTA background, 1 = DMSO-only activity | activation factor at 20 µM | 200,000 tested, under 10 active | AID 1136;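 active = activation factor at least 2 at 20 µM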
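Dosing: 20 µM single point. System: human TNAP. Amount: TNAP 1/800 final. Incubation: 30 min, room temperature. Read-out: TNAP activation factor scaled between EDTA and DMSO control wells. Signal: luminescence from CDP-star hydrolysis. Medium: 1 M DEA, pH 9.8, Mg2+, Zn2+. Control set: EDTA negative control, DMSO positive control.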
Large screens that a line does not name were inactive.

COc1cccc(OCC(=O)Nc2cc(Cl)ccc2Oc2ccccc2)c1	L major viab 95.4
CN1CCN(/N=C/c2c3ccccc3c(Cl)c3ccccc23)CC1	L major viab 66 (no result: HCT116 PTEN-null, bCat KO growth)
CCOC(=O)C1=NN(c2ccccc2C)C2=NC(C)=C(C(=O)OC)C(c3cccc(OC)c3)N12 (stereo unspecified)	none
O=C(NCc1ccc(Cl)cc1)C1CCN(S(=O)(=O)c2ccccc2)CC1	none (no result: HCT116 PTEN-null, bCat KO growth)
COc1cc(/C=C2/SC(=O)N(Cc3ccccc3)C2=O)ccc1OCc1ccncc1	L major viab 91.8
CCOC(=O)c1ccc(NC(=S)N(CCCN2CCCC2)Cc2ccco2)cc1	L major viab 80.4
CCOc1ccc(OCCOCCN2CCc3ccccc3C2)cc1	L major viab 91
CC1CN(C(=O)N[C@@H](Cc2ccccc2)C(=O)O)CC(C)O1 (stereo partly specified)	L major viab 79.7
Cn1c(=S)n(CCC(=O)O)c2ccccc21	none (no result: HCT116 PTEN-null, bCat KO growth)
O=C(CSc1nc2ccccc2c(=O)n1CCCN1CCOCC1)Nc1cccc(S(=O)(=O)N2CCCCCC2)c1	L major viab 74
Cc1cc(C(=O)COC(=O)CN=C2NS(=O)(=O)c3ccccc32)c(C)n1CCc1ccc(Cl)cc1	none
Cc1cccc(NC(=O)/C=C/c2ccc([N+](=O)[O-])s2)c1	HCT116 PTEN-null 1.1, bCat KO growth 2.8, L major viab 100
Cn1nc(-c2ccc(N3CCCCC3)c(NC(=O)c3ccco3)c2)c2ccccc2c1=O	L major viab 56.0
COc1ccc(-c2nnn3c2nc(NCc2ccccc2)c2ccccc23)cc1	none (no result: HCT116 PTEN-null, bCat KO growth)
COC1(OC)C(/C=C/c2ccc(Cl)cc2)C(C#N)(C#N)C1(OC)OC (stereo unspecified)	HCT116 PTEN-null 3.0, bCat KO growth 4.2, L major viab 85.2
CC(C)c1cc(C(=O)Nc2ccc3c(c2)OCO3)no1	none
Cc1ccc(Nc2nc(NCCCN3CCOCC3)nc(N)c2[N+](=O)[O-])cc1C	L major viab 52
O=C(O)CC1SC(=Nc2ccc(O)cc2)NC1=O (stereo unspecified)	TNAP inh no acc 54 (no result: HCT116 PTEN-null, bCat KO growth)
CCCNC(=S)N1CCN(CC)CC1	none
COC(=O)c1ccc(Cc2ccc(C(=O)OC)o2)o1	none
COc1cc(S(=O)(=O)Nc2ccc(C)cc2)ccc1N=Cc1c(C)c(C#N)c(=O)n(C)c1O	none (no result: HCT116 PTEN-null, bCat KO growth)
CCCCc1ccc(NC(=S)N2CCCC(C)C2)cc1 (stereo unspecified)	none (no result: HCT116 PTEN-null, bCat KO growth)
COC(=O)c1cc(=O)n(Cc2ccco2)c(=Nc2ccc(F)c(Cl)c2)s1	bCat KO growth 1.6, L major viab 100.0
CCOC(=O)C1(Cc2ccccc2Cl)CCN(Cc2csc(C(C)=O)c2)CC1	L major viab 90.3 (no result: HCT116 PTEN-null, bCat KO growth)
Cc1ccc(Nc2c(N)c(=O)oc3ccccc23)cc1	L major viab 73.4
CCOc1ccc(-n2c(SCC(=O)Nc3cc(C)on3)nc3c([nH]c4ccccc43)c2=O)cc1	none
CCOC(=O)Nc1ccc2c(CN3CCN(S(=O)(=O)c4ccccc4)CC3)cc(=O)oc2c1	L major viab 100
Oc1ccc(/C=N/Nc2nc(N3CCCC3)nc(N3CCCC3)n2)cc1O	none (no result: HCT116 PTEN-null, bCat KO growth)
COc1cc(OC)cc(C(=O)N[C@H](C(=O)Nc2nc3c(s2)CCCC3)C(C)C)c1	L major viab 89.7
Cc1cn2nc(N)c3ccccc3c2n1	none
Cc1noc(C)c1S(=O)(=O)N(CC(=O)N1CCCCCC1)c1ccc(C(C)C)cc1	L major viab 63
O=C(NCCc1csc(-c2ccc(C(F)(F)F)cc2)n1)c1cccs1	none
CCOC1(/N=C(\C)NS(=O)(=O)c2ccc(Cl)cc2)C(C)=CC(=O)C=C1C	none (no result: HCT116 PTEN-null, bCat KO growth)
O=C(Nc1nnc(-c2ccco2)o1)C1CC1	none (no result: HCT116 PTEN-null, bCat KO growth)
CCN(CC)S(=O)(=O)c1ccc(N/N=C/c2cc(OC)c(OC)cc2OC)nc1	none
O=C(NN1C(=O)c2ccccc2NC1c1ccco1)c1ccc(Br)cc1 (stereo unspecified)	none (no result: HCT116 PTEN-null, bCat KO growth)
O=C(NCCNC1CCC(c2ccccc2)CC1)c1cccs1 (stereo unspecified)	L major viab 94 (no result: HCT116 PTEN-null, bCat KO growth)
c1ccc(-c2csc3nnc(SCc4ccc5c(c4)OCCO5)n23)cc1	L major viab 56
